Test results taken from ChEMBL document CHEMBL4513216, “Probing the Open Global Health Chemical Diversity Library for Multistage-Active Starting Points for Next-Generation Antimalarials” (ACS Infect Dis, 2020).

Assay: Toxicity liver stage against HepG2, at 10uM
Format: cell-based
Design: test concentration 10 uM, cell line HepG2-A16-CD81EGFP
Details: human, HepG2-A16-CD81EGFP cells; read-out: INHIBITION
How it was run: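 Uninfected HepG2-A16-CD81EGFP cells, 3 × 10^3 per well, 1536-well, plated on prespotted compound at 10 μM final, parasite-free screening media added to match infected plates; puromycin 10 μM positive, DMSO 0.5% negative; run in parallel with 48 h PbLuc assay at 37 °C, 5% CO2; viability by CellTiter-Glo luminescence, normalized to controls.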

With Cc1ccc(CN2CC[C@H](c3nnc(COc4ccc(F)cc4)o3)C2)o1 the cytotoxicity at 10 µM was 5.2%.
Work on CC(C)c1nnc(C2CCN(CC(=O)Nc3cccnc3)CC2)o1 yielded a cytotoxicity at 10 µM of -5.92%.
O=C(NCC(CO)Cc1ccc(Cl)cc1)c1ccncc1F (stereo not given) gave a cytotoxicity at 10 µM of -4.84%.
CCN(CC1CN(Cc2c(C)noc2C)CCO1)c1cccnn1 (stereo not given) gave a cytotoxicity at 10 µM of -7.99%.
With O=C(NCCCn1nc2ccccn2c1=O)Nc1ccccc1Cl the cytotoxicity at 10 µM was -22.3%.
Compound Cc1cc2c(cc1C(=O)N1CCC3(CC(=O)NC3=O)C1)OCCO2 (stereo not given) has a cytotoxicity at 10 µM of 7.15%.
In the case of CN(Cc1cccnc1)C1CC2(CCN(Cc3cccnc3)CC2)C1, the cytotoxicity at 10 µM is reported as -87.2%.
CCN1CCC2(CCN(Cc3ccc(OC)cc3)CC2)C1=O showed a cytotoxicity at 10 µM of -0.0368%.
With Cc1ccc(C(=O)N(C)Cc2csc(Br)c2)c(=O)[nH]1 the cytotoxicity at 10 µM was 15.3%.
Work on O=C1CCC(C(=O)Nc2cnn(-c3ccccc3Cl)c2)N1 (stereo not given) yielded a cytotoxicity at 10 µM of -7.41%.
In the case of NC(=O)N1CCc2cc(C(=O)O)c(-c3ccsc3)nc2CC1, the cytotoxicity at 10 µM is reported as 18.3%.
COCCOCC(=O)N1C[C@@H]2CC[C@H](Oc3ccccc3Cl)[C@@H]2C1 showed a cytotoxicity at 10 µM of -10.9%.
In the case of Cc1nccn1C1CCCN(C(=O)c2cccc(Cn3ccnc3)c2)C1 (stereo not given), the cytotoxicity at 10 µM is reported as -24.6%.
Cc1nc(C2CCN(C(=O)c3ccn(C)n3)CC2)c2sccn12 gave a cytotoxicity at 10 µM of -4.66%.
In the case of Cc1cnc2c(C(=O)N(C)Cc3cc(C4CC4)[nH]n3)cnn2c1, the cytotoxicity at 10 µM is reported as -5.71%.
In the case of Cc1nc(C)c(C(=O)N2CCc3nnc(C4CCCCN4C)n3CC2)s1 (stereo not given), the cytotoxicity at 10 µM is reported as 0.642%.
With CCc1noc(C)c1C(=O)NCC(c1ccc(C)cc1)N(C)C (stereo not given) the cytotoxicity at 10 µM was -5.57%.
In the case of CN(C)c1ncccc1CNc1snc(Cl)c1C#N, the cytotoxicity at 10 µM is reported as -5.1%.
O=C(CCc1cccnc1)N1CCCC(n2cncn2)C1 (stereo not given) showed a cytotoxicity at 10 µM of -10.9%.
In the case of CC(C(=O)N1CCc2ccccc21)N1CCc2cncnc2C1 (stereo not given), the cytotoxicity at 10 µM is reported as 0.693%.
CC(C)COC(=O)N1[C@@H](c2ccco2)[C@@H](CO)C[C@]12CCCCNC2=O gave a cytotoxicity at 10 µM of 1.19%.
For Cc1noc([C@]23COC[C@H]2CN(C(=O)Cc2ccsc2)C3)n1, the cytotoxicity at 10 µM was -95.9%.
With CNCc1cc(F)ccc1Oc1ccc(Cl)cc1 the cytotoxicity at 10 µM was -8.74%.
In the case of CNC(=O)c1c(C)cccc1NCc1nnc(C2CC2)o1, the cytotoxicity at 10 µM is reported as 2.41%.
Work on CC(=O)NCCc1ccc(S(=O)(=O)N(C)C(C)C(C)(C)C)s1 (stereo not given) yielded a cytotoxicity at 10 µM of -3.58%.
With CN(CCn1cccn1)c1cc(C(F)(F)F)nc(-c2cccnc2)n1 the cytotoxicity at 10 µM was -3.63%.
With Cc1cc(C)nc(NC(=O)C(C)Oc2ccc3c(c2)OCO3)n1 (stereo not given) the cytotoxicity at 10 µM was -9.9%.
CN(Cc1cn2c(n1)CN(C(=O)c1cccn1C)CC2)Cc1ccco1 gave a cytotoxicity at 10 µM of 2.75%.
In the case of Fc1ccc(OCCNC2CCN(Cc3ccncc3)CC2)c(F)c1, the cytotoxicity at 10 µM is reported as -11.1%.
Compound Cc1noc([C@@H]2C[C@H]3CN(C(=O)C4CCN(C)CC4)C[C@H]3O2)n1 has a cytotoxicity at 10 µM of -71.2%.
Cc1csc(N2CCCN(C(=O)Cc3cccs3)CC2)n1 gave a cytotoxicity at 10 µM of -6.87%.
For CC(C)c1nc(C2CCCN(c3cnc4ccccc4n3)C2)no1 (stereo not given), the cytotoxicity at 10 µM was 2.11%.
Work on Cn1ccnc1C(=O)NC[C@@H]1OC[C@H]2CN(S(C)(=O)=O)CC[C@H]21 yielded a cytotoxicity at 10 µM of -99.3%.
In the case of CC(C)c1ncc2c(n1)CN(Cc1nc(-c3cccnc3)no1)CC2, the cytotoxicity at 10 µM is reported as -18.7%.
Work on O=C(c1n[nH]c(=O)c2ccccc12)N1CCCC1Cn1cccn1 (stereo not given) yielded a cytotoxicity at 10 µM of -0.743%.
Cc1nc(C)n(C2CCCN(C(=O)c3cc(C(N)=O)cs3)C2)n1 (stereo not given) showed a cytotoxicity at 10 µM of -6.86%.
With Cc1cnn(CC2CCCCN2C(=O)c2cc(C(N)=O)cs2)c1 (stereo not given) the cytotoxicity at 10 µM was 2.02%.
For Cc1cccc(CSc2ncc(Cl)c(C(=O)O)n2)c1, the cytotoxicity at 10 µM was 3.86%.
Compound Cc1ccc(NC(=O)C(C)N2CCCN(c3nccs3)CC2)c(C)c1 (stereo not given) has a cytotoxicity at 10 µM of 2.72%.
c1cncc(CN(Cc2ccc3c(c2)OCCO3)CC2CCCO2)c1 (stereo not given) showed a cytotoxicity at 10 µM of 1.22%.
O=C(CSCC1CC1)N1CCCC(c2nccn2Cc2ccncc2)C1 (stereo not given) showed a cytotoxicity at 10 µM of -13.3%.
Work on Cc1cccc(S(=O)(=O)N2C[C@@H]3OCCN(C(C)C)[C@@H]3C2)c1 yielded a cytotoxicity at 10 µM of 7.64%.
CCc1nccc(CN2CCC(CNC(=O)c3occc3C)C2)n1 (stereo not given) showed a cytotoxicity at 10 µM of 6.95%.
Work on CCNc1ccnc(NC2CCN(C(=O)c3ccc(C)cc3)CC2)n1 yielded a cytotoxicity at 10 µM of 5.09%.
With Cn1cc(C2CCCN2C(=O)c2cnc(C3CC3)s2)cn1 (stereo not given) the cytotoxicity at 10 µM was -2.05%.
Work on Cc1ccc(S(=O)(=O)N2CCOCC2C#N)cc1Br (stereo not given) yielded a cytotoxicity at 10 µM of 6.08%.
In the case of CCOC(=O)CN1CC(c2nc(-c3ccsc3)no2)C1, the cytotoxicity at 10 µM is reported as -12.3%.
Compound Cc1occc1C(=O)N1CC(C(=O)N2CCOCC2)C2(CCOCC2)C1 (stereo not given) has a cytotoxicity at 10 µM of 7.37%.
For CCS(=O)(=O)N1CC[C@H]2C(=O)N(Cc3cccnc3)CCO[C@H]2C1, the cytotoxicity at 10 µM was -80.4%.
In the case of O=C(CN1CCN(c2ccc3nncn3n2)CC1)NC1CCCCC1, the cytotoxicity at 10 µM is reported as -12.6%.
For CCOc1ccc(Cl)c(C(=O)N2CCCC(N3CCCC3)C2)n1 (stereo not given), the cytotoxicity at 10 µM was 8.29%.
In the case of CCc1cccc(NC(=O)CNc2ccccc2OCCC(=O)OC)c1, the cytotoxicity at 10 µM is reported as 7.53%.
In the case of COC(=O)c1ccc(NC2CCN(CC(F)(F)F)C2=O)cc1C (stereo not given), the cytotoxicity at 10 µM is reported as 2.79%.
Compound Cn1cc(CN2CCCC23CCN(Cc2nccn2C)CC3)cn1 has a cytotoxicity at 10 µM of -5.64%.
CCOc1cc2c(cc1CNC(Cc1cccs1)c1nccs1)OCO2 (stereo not given) gave a cytotoxicity at 10 µM of 7.15%.
Cc1cnn(CC(C)Nc2cnc3ccccc3n2)c1 (stereo not given) gave a cytotoxicity at 10 µM of 14.5%.
For CC(=O)N1CCC(Cc2cccc(-c3ccnn3C)n2)CC1, the cytotoxicity at 10 µM was 6.3%.
CCOCc1ccccc1NC(=O)NC1CCN(c2ncccn2)CC1 gave a cytotoxicity at 10 µM of -4.78%.
Work on CN1CCC(N(C)C(=O)CSc2ccc(F)c(F)c2)C1=O (stereo not given) yielded a cytotoxicity at 10 µM of -5.89%.
COc1cccc(NC(=O)Cn2c(=O)nc(N)c3cc(C)sc32)c1 showed a cytotoxicity at 10 µM of -8.72%.
COc1nn(C)c2c1CCCN(C(=O)c1ccsc1)C2 gave a cytotoxicity at 10 µM of -0.414%.
CCS(=O)(=O)c1ccc(N2CCC(NC(=O)c3cnn(C)c3)CC2)cc1 showed a cytotoxicity at 10 µM of -1.69%.
Work on CS(=O)(=O)N1CCN(c2ccc(Nc3ccccn3)nn2)CC1 yielded a cytotoxicity at 10 µM of -6.01%.
Compound CCN(Cc1ccncc1)C1CCN(c2ccccc2)C1=O (stereo not given) has a cytotoxicity at 10 µM of -1.83%.
COCc1ncc(CN2CCC(Oc3ccccc3C)CC2)cn1 showed a cytotoxicity at 10 µM of 1.09%.
In the case of CNS(=O)(=O)c1ccc(CNC(=O)c2cc(-c3ccccn3)no2)cc1, the cytotoxicity at 10 µM is reported as -11.4%.
With CCCc1cc(C(=O)N(C)Cc2cccc3cnccc23)n(C)n1 the cytotoxicity at 10 µM was 0.109%.
Cc1ccc(N2CCC(c3[nH]ncc3Cc3ccccc3)CC2)nn1 gave a cytotoxicity at 10 µM of -6.86%.
Work on CN1CCNC(Cc2ccc(-c3ccncc3)cc2)C1=O (stereo not given) yielded a cytotoxicity at 10 µM of -25.8%.
Cc1ccc(C(=O)N2CCCN(C)c3ccc(F)cc32)o1 showed a cytotoxicity at 10 µM of -5.26%.
Compound CNC(=O)[C@@H]1C[C@H]2CN(c3ncccn3)C[C@H]2N1C(C)C has a cytotoxicity at 10 µM of 9.72%.
In the case of Cc1nc2cc(=O)[nH]n2c(C)c1CC(=O)Nc1ccc2ccccc2n1, the cytotoxicity at 10 µM is reported as -4.15%.
In the case of CN1CCC(N2CCOC[C@H](OCC(=O)N(C)C)C2)CC1, the cytotoxicity at 10 µM is reported as 1.44%.
Cc1ccc(N2CC[C@@H]3[C@@H](CO[C@H]3CNC(=O)c3ccco3)C2)nn1 showed a cytotoxicity at 10 µM of 9.43%.
With c1cncc(OCc2noc3c2CN(Cc2cccs2)CC3)c1 the cytotoxicity at 10 µM was 9.95%.
In the case of Cc1cc(C(=O)N2CC[C@H]3[C@H](C[C@@H](CN4CCCC4)N3C)C2)c(C)o1, the cytotoxicity at 10 µM is reported as 9.97%.
With CNC(=O)c1cc(C)n(-c2cccc(OC)c2)c1C the cytotoxicity at 10 µM was -18.1%.
For CN1CC2(CCCN(Cc3ccccc3OCC(=O)O)C2)OC1=O (stereo not given), the cytotoxicity at 10 µM was -6.64%.
Work on c1coc(CN2CCC3(CCOCC3COCC3CC3)CC2)c1 (stereo not given) yielded a cytotoxicity at 10 µM of 2.79%.
Compound CC(C)c1noc(Cn2ncc3ccccc3c2=O)n1 has a cytotoxicity at 10 µM of -3.69%.
